Rows were chosen to be rich in hits. Some 3.5% of all compounds tested hit in one or more screens of this group.
MrgX1 agonist = agonists of human MrgX1 receptor, primary screen, HEK293 cells, Fluo-4 calcium flux; AID 588627, 2011; B-score at 10 µM; 310,000 compounds, 0.44% hits; Mas-related G-protein coupled receptor member X1 (Homo sapiens), Q96LB2; Fluo-4 calcium fluorescence, agonist mode; active compounds read high;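 active means calcium response B-score plate-corrected fluorescence ratio at least 3 library SD, with starting fluorescence B-score inside 5 SD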
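System – MrgX1-expressing HEK293 cells · Incubation – cells plated overnight, dye loaded 0.5 h 37 °C, 0.5 h room temperature · Technique – kinetic Fluo-4 NW fluorescence of intracellular calcium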
MrgX1 antagonist = antagonists of human MrgX1 receptor, primary screen, HEK293 cells, Fluo-4 calcium flux; 310,000 compounds, 1.3% hits; B-score at 10 µM; Mas-related G-protein coupled receptor member X1 (Homo sapiens), Q96LB2; BAM8-22 antagonism; active compounds read low; AID 588676, 2011;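 active means calcium-response B-score plate-corrected more than 3 library SD below zero, starting fluorescence within 5 deviations, no agonist response on first addition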;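 further: peak minus trough fluorescence over baseline after final BAM8-22 challenge near maximal dose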
RGS4 inh = RGS4 inhibitors, primary screen, cell-based, HEK293 M3R inducible RGS4, calcium flux; Fluo-4 calcium flux; active compounds read high; triggered by carbachol at its EC20; B-score at 10 µM; 310,000 compounds, 0.45% hits; AID 463165, 2010;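 active means B-score, a plate-corrected calcium signal, over three deviations above library mean, with baseline fluorescence within five deviations of library mean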;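 further: RGS4 expression induced by doxycycline in cells with stable M3 receptor; B-score is computed from the integrated fluorescence ratio over baseline after carbachol; higher B-score means a larger calcium signal and so more RGS4 inhibition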
Target sequence (P49798 whole entry, looked up): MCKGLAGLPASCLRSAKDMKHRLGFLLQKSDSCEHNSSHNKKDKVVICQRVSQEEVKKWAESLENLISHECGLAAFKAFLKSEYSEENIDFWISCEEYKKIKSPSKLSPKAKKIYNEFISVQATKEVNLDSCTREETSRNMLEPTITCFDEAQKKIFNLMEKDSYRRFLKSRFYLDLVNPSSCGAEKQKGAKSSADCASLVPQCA
RGS4 act = RGS4 potentiators or activators, primary screen, cell-based, HEK293 M3R inducible RGS4, calcium flux. carbachol calcium flux Fluo4; active compounds read low. B-score at 10 µM. 310,000 compounds, 0.92% hits. AID 463111, 2010;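 active means B-score of the integrated calcium signal more than 4 SD below the library mean, with starting fluorescence not abnormally high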;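 further: negative B-score means reduced calcium response which marks RGS4 activation or potentiation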
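Detection: kinetic calcium fluorescence imaging with Fluo4-AM dye, 2 µM / Material: HEK293 cells with stable M3R and inducible RGS4 / Schedule: recording 10 s baseline at 1 Hz, 100 s post-agonist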
MrgX1 allo act = positive allosteric modulators of MrgX1, primary screen, HEK293 cells, Fluo-4 calcium flux. FDSS; active compounds read high. Mas-related G-protein coupled receptor member X1 (Homo sapiens), Q96LB2. 310,000 compounds, 0.63% hits. AID 588675, 2011. B-score at 10 µM;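 active means plate-corrected calcium response at least 3 library SD above typical, normal starting fluorescence, not activating the receptor alone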;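 further: compound read alongside a low EC10 to EC30 dose of BAM8-22 agonist; peak minus trough fluorescence over baseline measured at the second addition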
RGS4 inh valid = enhanced carbachol calcium response, M3R/RGS4 cells, RGS4 inhibitor project, cell-based, validation screen, HEK293 M3R/RGS4, calcium flux; calcium response, % at 10 µM; AID 492999, 2010; carbachol calcium Fluo-4 fluorescence; carbachol added at its EC20; 0 = buffer wells, 100 = carbachol control; 1,700 compounds, 65% hits; shares compounds with RGS4 inh;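 active means duplicate-averaged calcium response above the buffer-only control mean plus 5 SD of those controls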;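 further: integrated fluorescence ratio F max minus min over baseline F0; higher response in RGS4-induced cells means RGS4 inhibition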
RGS4 uninduced = carbachol calcium response in non-induced M3R cells, confirmation, counter-screen for RGS4 inhibitor project, cell-based, HEK293 M3R | 1,900 compounds, 20% hits | activity (percent), % at 10 µM | shares compounds with RGS4 inh | carbachol calcium Fluo-4; submaximal (EC20) carbachol stimulus; buffer wells 0%, carbachol control wells 100%; call rule not given here;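 further: RGS4 induction absent so cells express M3R without RGS4; higher means more calcium signal and flags a non-specific hit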
RGS4 inh ctr2 = second RGS4 inhibitor counter-screen in uninduced cells lacking carbachol; calcium response (agonist-mode artifact), % at 10 µM; 1,900 compounds, 22% hits; shares compounds with RGS4 inh; HEK293 M3R/RGS4 non-induced, Fluo-4 calcium, no carbachol; normalised: buffer wells 0%, carbachol wells 100%; AID 493001;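 active means duplicate-averaged calcium rise in uninduced cells above buffer wells' mean plus 5 SD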
* marks the source's active call; other numbers are inactive results; i = inactive; x = not tested or not shown.

SMILES	MrgX1 agonist	MrgX1 antagonist	RGS4 inh	RGS4 act	MrgX1 allo act	RGS4 inh valid	RGS4 uninduced	RGS4 inh ctr2
Cc1cc(Br)cc(C=Nc2ccc(N3CCOCC3)cc2)c1O	i	i	5.8*	i	i	21%*	40%*	168%*
COCCCNC(=O)c1ccc2c(c1)nc(C)n2-c1cccc(C)c1	i	i	i	i	i	x	x	x
Cc1cc(=O)[nH]c2c1cnn2C(C)c1ccccc1 (stereo not given)	i	i	i	i	i	x	x	x
COc1ccc(Cn2c(=O)c3[nH]cnc3n(-c3ccccc3C)c2=O)cc1	i	i	7.8*	i	i	15%*	38%*	i
CCC(C)Nc1nc2c(c(=O)[nH]c(=O)n2C)n1CCC(C)C (stereo not given)	i	i	i	i	i	i	i	i
CC1Nc2ncnc(N3CCc4ccccc4C3)c2N(Cc2ccc(Cl)cc2)C1=O (stereo not given)	i	i	i	i	i	x	x	x
CC(C)(C)c1ccc(Cn2nnc3c(=O)[nH]c(C4CCN(C(=O)Cc5cccs5)CC4)nc32)cc1	i	i	5.4*	i	i	27%*	i	i
COc1ccc(C)cc1S(=O)(=O)Nc1ccc(-n2c(C)nc3ccccc3c2=O)cc1	i	i	i	i	i	x	x	x
COc1cccc(N/C=C/C(=O)c2ccc(OC)c(OC)c2)c1	i	i	i	i	i	x	x	x
COc1cc2c(cc1OC)-c1cc(Nc3ccc(C)cc3)nc(=O)n1CC2	i	i	i	i	i	x	i	i
CCOc1ccc(NCc2cccn2-c2nnc(N3CCC(C(=O)NCCCN4CCCCC4C)CC3)s2)cc1 (stereo not given)	i	i	i	i	i	x	x	x
Cc1ncc(CN2CCC(CO)(Cc3ccccc3)CC2)s1	i	i	i	i	i	x	x	x
CC(NC(=O)/C=C/c1ccco1)c1nc2ccccc2n1Cc1cccc(Cl)c1 (stereo not given)	i	i	i	i	i	x	x	x
FC(F)(F)c1ccc(N=Cc2sc(N3CCOCC3)nc2-c2ccccc2)cc1	i	i	5.5*	i	i	5.5%*	i	i
O=[N+]([O-])c1cccc(-c2csc(N/N=C/c3cccc(O)c3)n2)c1	i	i	i	i	i	x	x	x
Cc1cc2nc(SCCOC(=O)Nc3ccccc3)nc(C)c2cc1C	i	i	i	i	i	x	x	x
C/C(=N\N=C(/N)SC1CC(=O)N(c2ccc(Cl)c(Cl)c2)C1=O)c1cccs1 (stereo not given)	i	i	6.4*	i	i	5.5%*	i	i
N#CC1=C2N=C(N)c3ccccc3N2C2=C(C(=O)CCC2)C1c1cccc(Cl)c1 (stereo not given)	i	i	i	i	i	x	38%*	28%*
Cc1cccc(NC(=S)NNC(=O)c2csc3c2CCC(C)C3)c1 (stereo not given)	i	i	6.1*	i	i	16%*	i	i
CC(C)(C)c1ccc(C(=O)N2CCC(C(=O)NC3CC3)CC2)cc1	i	i	i	i	i	x	x	x
Cc1ccc(S(=O)(=O)N2[C@@H](c3ccccc3F)C(C(=O)O)=CC[C@H]2c2ccc(C(C)C)cc2)cc1	i	i	x	x	i	x	x	x

Assay outcomes: PubChem BioAssay, Johns Hopkins Ion Channel Center
